m5-HT2A agonist: mouse HTR2A agonism via beta-arrestin recruitment | CHO-K1 mHTR2A beta-arrestin complementation, luminescence; percent of 30 µM serotonin response | activation, % at 7.6 µM | 360,000 compounds, 0.66% hits;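 active = activation above a run cutoff, the mean activation of all tested compounds plus 3 SD, cut at about 14% in these data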;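 note: 0% = plate median of compound wells and 100% = 30 µM serotonin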
Target sequence (P35363 whole entry, looked up): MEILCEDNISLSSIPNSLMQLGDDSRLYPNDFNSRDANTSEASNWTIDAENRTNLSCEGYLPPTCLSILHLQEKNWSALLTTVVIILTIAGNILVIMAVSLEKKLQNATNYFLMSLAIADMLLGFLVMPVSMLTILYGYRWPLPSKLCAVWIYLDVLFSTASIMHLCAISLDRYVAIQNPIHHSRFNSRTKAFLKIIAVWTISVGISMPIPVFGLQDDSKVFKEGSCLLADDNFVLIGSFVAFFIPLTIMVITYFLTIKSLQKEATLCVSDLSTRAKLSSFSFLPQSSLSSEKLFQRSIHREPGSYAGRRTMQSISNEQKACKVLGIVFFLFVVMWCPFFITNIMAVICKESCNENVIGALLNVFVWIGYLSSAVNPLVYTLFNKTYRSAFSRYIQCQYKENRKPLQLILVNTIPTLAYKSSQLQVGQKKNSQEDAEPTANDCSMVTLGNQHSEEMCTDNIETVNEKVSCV
TAAR1 antag: antagonists of human TAAR1; AID 624466; Q96RJ0; inhibition, % at 3 µM; 360,000 compounds, 1.5% hits; CHO RD-HGA16 TAAR1, Fluo-8 calcium fluorescence, antagonist;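 active = inhibition above a per-plate cutoff, the mean inhibition of test compounds on that plate plus 3 SD, cut at about 49% in these data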;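 note: 0% = DMSO plus EC80 beta-PEA response and 100% = DMSO alone without agonist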
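Test system: RD-HGA16 CHO cells with stable hTAAR1 and Gα16 / Probe or stimulus: EC80 β-phenethylamine stimulus / Times: seeding 17-24 h prior, 75-min 37 °C, 30-min RT dye loading / Detection: Fluo-8 calcium-sensitive fluorescence / Read-out basis: % inhibition scaled between DMSO and EC80 PEA controls / Repeats: singlicate, one well per test compound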
CHRM1 antagonist: blocks human M1 muscarinic receptor | P11229 | CHO-K1 hM1, Fluo-8 calcium fluorescence, ACh EC80 antagonist | inhibition, % at 3 µM | 360,000 compounds, 1.3% hits;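 active = percent inhibition above its own plate's cutoff, namely the mean of that plate's compound wells plus 3 SD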;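 note: peak over basal fluorescence ratio during 140 s after agonist addition; 0% = ACh EC80 plus DMSO and 100% = DMSO alone without agonist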
M1 PAM: human CHRM1 positive allosteric modulation. CHO-K1 hM1, Fluo-8 calcium fluorescence, ACh EC20; 0% = ACh EC20, 100% = maximal ACh. AID 588819. P11229. 360,000 compounds, 0.088% hits. activation, % at 3 µM; in the data active = activation above about 19%, passing the limit was not always enough
TAAR1 ag: agonists of human TAAR1; Q96RJ0; CHO RD-HGA16 TAAR1, Fluo-8 calcium fluorescence; vehicle wells 0%, saturating PEA agonist 100%; activation, % at 3 µM; 360,000 compounds, 0.99% hits; AID 624467;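 active = activation above the mean activation of all test compounds in the run plus 3 SD, cut at about 38% in these data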
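Test system: RD-HGA16 (CHO) cells co-expressing Gα16 and hTAAR1; dosing: one-point dosing at 3 µM (nominal); timing: 17-24 h seeding, 75 min 37 °C dye, 30 min RT; signal: kinetic Fluo-8 calcium fluorescence; read-out basis: % activation relative to PEA EC100 response; controls: DMSO and PEA EC100; replicates: n 1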
M1 ag: human M1 muscarinic receptor agonism | P11229 | CHO-K1 hM1, Fluo-8 calcium fluorescence, agonist mode; 0% DMSO, 100% acetylcholine EC100 | activation, % at 3 µM | 360,000 compounds, 0.33% hits | AID 588814;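 active = activation above the run's mean compound activation plus 3 SD, cut at about 16% in these data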;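 note: peak over basal fluorescence ratio within a 140 s kinetic read after compound addition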
TAAR1 nonsel count: nonselective antagonist in TAAR1 antagonist counter-screen; shares compounds with TAAR1 antag; counterscreen cell line, calcium fluorescence, antagonist mode; 2,400 compounds, 77% hits; inhibition, % at 3 µM; in the data active = inhibition above about 22%;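 note: CHO-Ga16 host cells stimulated with ATP at an EC80 level; 0% = agonist EC80 plus vehicle and 100% = vehicle without agonist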
TAAR1 ant conf: human TAAR1 antagonism, confirmed. shares compounds with TAAR1 antag. TAAR1-expressing cells, fluorescence antagonist read-out. inhibition, % at 3 µM. 2,400 compounds, 40% hits. AID 651785; in the data active = inhibition above about 49%;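 note: CHO-Ga16 host cells challenged with agonist PEA near its EC80; 0% = agonist at EC80 plus vehicle and 100% = vehicle with no agonist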
Ga16 nonsel ag: nonselective Ga16 agonism, counter-screen; AID 651953; shares compounds with TAAR1 antag; Ga16-expressing cells, calcium fluorescence, agonist counterscreen; activation, % at 3 µM; 2,400 compounds, 18% hits; in the data active = activation above about 12%;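 note: 0% = vehicle wells and 100% = saturating stimulus response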
TAAR1 ag count: activates human TAAR1 in antagonist counter-screen; shares compounds with TAAR1 antag; AID 651955; 2,400 compounds, 2% hits; hTAAR1 cell line, fluorescence activation, agonist mode; activation, % at 3 µM; in the data active = activation above about 37%;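 note: CHO cells stably expressing TAAR1 with calcium dye readout; 0% = DMSO vehicle and 100% = full agonist response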
The depositor's hits bear a star; . = no result shown. In the library only some 3.9% were active in any assay of this set; here they are far more common.

SMILES	m5-HT2A agonist	TAAR1 antag	CHRM1 antagonist	M1 PAM	TAAR1 ag	M1 ag	TAAR1 nonsel count	TAAR1 ant conf	Ga16 nonsel ag	TAAR1 ag count
CCCCn1c(N)c(N(CC)C(=O)c2c(C)noc2C)c(=O)[nH]c1=O	4.5	-14.9	-8.8	10.0	5.8	0.7	.	.	.	.
O=C(Nc1ccc(N2CCN(C(=O)c3ccc(Cl)cc3)CC2)cc1)c1ccc2c(c1)OCCO2	3.9	57.7*	11.5	-4.7	12.3	-1.4	43.9*	49.5*	10.7	5.0
COC(=O)N1C[C@H](OC)[C@H]2C[C@@H]1c1ccccc1O2	.	-7.7	.	.	1.6	.	.	.	.	.
Cc1ccc(-c2ccc(/C=N/N3C(=O)C4C5C=CC(C6CC56)C4C3=O)o2)c([N+](=O)[O-])c1 (configuration not stated)	-1.8	57.7*	8.4	-4.3	10.1	-1.7	33.0*	43.5	10.1	7.1
COc1ccccc1-n1c(=O)c(C#N)c(-c2ccc([N+](=O)[O-])cc2)c2cc(C(=O)c3cc(F)ccc3O)cnc21	0.2	-3.0	8.1	-8.3	14.3	-1.4	.	.	.	.
CN1CCN(c2ccc(NC(=O)c3cc4ccccc4o3)cc2)CC1	-3.1	1.8	-5.5	-1.8	8.3	-8.9	.	.	.	.
CC(C)C(=O)COc1c2occc2cc2ccc(=O)oc12	-2.9	-9.5	-1.5	-0.7	-0.2	-3.4	.	.	.	.
COc1ccc(-c2nc3ccc(C)cn3c2NCc2ccccc2)cc1SC1CCCCC1	-5.0	.	24.2	-14.1	.	-4.5	.	.	.	.
O=C(Nc1ccc(NC(=O)c2cccs2)cc1)c1cccs1	7.0	11.5	1.1	-4.1	22.5	-2.5	.	.	.	.
N#CC1(NC(=O)CSc2nnc3n2CCCCC3)CCCCC1	4.1	-5.1	4.3	1.0	11.2	-4.9	.	.	.	.
N#Cc1cc(Cl)c(N2CCOCC2)cc1C#N	8.7	-3.0	-14.6	-1.1	8.5	0.0	.	.	.	.
COc1ccc(-c2ncn(CCc3ccccc3OC)c2CC(C)C)cc1	.	32.9	.	.	21.3	.	.	.	.	.
CCOc1ccccc1NC(=O)c1cc(-c2ccccn2)nc2ccccc12	0.9	55.4*	4.9	1.1	26.2	0.3	20.5	45.8	8.9	6.5
CCOc1ccc(NC(=O)CN(C)C(=O)c2cn(-c3ccc(F)cc3)nc2-c2cccc(OC)c2)cc1OCC	-0.9	69.9*	17.9	-8.7	7.8	-4.6	33.2*	37.9	6.2	1.3
[2H]c1c([2H])c([2H])c(-c2nc(N3CCCCCC3)sc2C(=O)c2ccccc2)c([2H])c1[2H]	-1.5	61.9*	18.7	-18.1	14.7	-5.0	11.4	16.0	0.3	0.6
CN(C)S(=O)(=O)n1cc(/C=C(\NC(=O)c2ccccc2Cl)C(=O)NCCCn2ccnc2)c2ccccc21	1.2	54.7*	11.2	-3.4	7.8	-4.0	16.7	30.9	6.7	2.8
COc1cccc(C(=O)Nc2cccc(OC(C)=O)c2)c1	2.6	3.3	-8.9	6.9	3.1	2.6	.	.	.	.
C=CCn1c(SCc2c(C)noc2C)nc2cc(C(=O)O)ccc2c1=O	0.9	75.8*	-3.2	6.0	11.2	-2.2	4.9	3.2	2.2	8.1
CC(C)(C)OC(=O)NCCCC[C@H](NC(=O)c1[nH]cnc1C(=O)Nc1ccc(CNC(=O)OC(C)(C)C)cc1)C(=O)OC(C)(C)C	.	64.8*	.	.	13.3	.	28.4*	49.2*	7.8	7.3
O=C(Nc1ccc(N2CCN(C(=O)c3ccco3)CC2)c(Cl)c1)c1cccs1	1.4	49.6*	-42.5	0.0	17.6	-0.8	30.6*	38.4	7.6	10.1
O=C(Nc1cccc(Cl)c1Cl)c1ccc(-c2ccccc2)cc1	-3.5	60.1*	16.4	-4.3	15.4	-1.8	35.1*	89.8*	9.1	12.2
C[C@H]1CNC(=O)c2c(C(=O)Nc3ccc(CNC(=O)OC(C)(C)C)cc3)ncn21	7.9	54.8*	-3.5	-5.1	14.0	-3.9	34.2*	45.7	8.6	4.7
COCCN1Cc2cc(C(=O)OC)c3c(c2C1=O)c1cc(F)ccc1n3C(=O)c1ccccc1	.	74.0*	.	.	12.8	.	32.3*	49.3*	7.6	7.2
COc1cccc(CN(C(=O)/C=C/c2ccc(Cl)cc2)C2CCS(=O)(=O)C2)c1 (configuration not stated)	-0.5	-22.1	0.5	0.9	5.5	-4.4	.	.	.	.
O=C(CSc1nnc(Nc2ccccc2)s1)Nc1ccc(S(=O)(=O)N2CCOCC2)cc1	0.1	56.7*	18.9	-6.8	26.3	1.2	36.2*	36.9	7.9	12.3
SMILES	m5-HT2A agonist	TAAR1 antag	CHRM1 antagonist	M1 PAM	TAAR1 ag	M1 ag	TAAR1 nonsel count	TAAR1 ant conf	Ga16 nonsel ag	TAAR1 ag count
CC(C)(C)OC(=O)NCc1ccc(CNC(=O)c2[nH]cnc2C(=O)Nc2ccccc2F)cc1	-3.0	71.0*	16.5	-10.4	12.7	4.2	42.1*	46.0	11.0	13.1
Cc1csc(SCCn2c(N3CCN(c4ccccc4)CC3)nc3c2c(=O)[nH]c(=O)n3C)n1	-4.7	54.0*	13.6	-4.0	16.3	0.3	18.9	38.9	7.9	8.6
COc1ccccc1CNC(=O)c1cc(-c2cccnc2)nc2ccccc12	-1.3	73.9*	19.4	-4.1	15.4	1.7	22.8*	39.2	10.2	13.5
O=C(Nc1ccc2c(c1)CCCN2C(=O)c1ccccc1)c1ccccc1Br	-1.9	66.1*	16.3	-7.8	9.1	3.0	30.9*	47.4	10.8	6.5
c1cc2c(cc1CN1CCOCC1)OCO2	0.0	-17.5	-5.9	11.3	1.6	-6.3	.	.	.	.
CC(C)(C)OC(=O)NCc1ccc(CNC(=O)c2nc[nH]c2C(=O)N2CCN(C(=O)OC(C)(C)C)CC2)cc1	5.6	61.0*	26.6	-19.9	25.8	-2.6	35.1*	52.4*	16.3*	18.8
COc1ccc(NC(=O)CSc2nccn2Cc2ccco2)cc1	-2.1	-10.1	-4.2	2.4	0.3	-2.5	.	.	.	.
O=C(CCNC(=O)c1ccc([N+](=O)[O-])cc1)Nc1ccc(Cl)c(S(=O)(=O)N2CCOCC2)c1	0.7	102.4*	-13.6	13.1	0.3	-5.3	-2.9	-12.3	3.1	3.1

High-throughput results as filed in PubChem BioAssay.
